The subject of test [1] is K562. Nature of the test: Antiproliferative activity against human K562 cells at 1 uM after 72 hrs by MTT assay. It is filed as functional, cell-based. Background: Formazan colour is commonly taken as a measure of viable cells.
Test [2] relates to K562. The test can be described thus: Antiproliferative activity against human K562 cells at 0.1 uM after 72 hrs by MTT assay relative to control. The format is functional.
Test [3] can be described thus: Inhibition of porcine brain tubulin polymerization after 30 mins by spectrophotometric method. Also noted: species or system Sus scrofa. The procedure, abridged: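 Purified tubulin (2 mg/mL) in PEM buffer (80 mM PIPES pH 6.9, 0.5 mM EGTA, 2 mM MgCl2, 15% glycerol), preincubated on ice with compound or DMSO vehicle, then GTP added. Absorbance at 340 nm followed at 37 °C for 30 min. IC50 derived from area under the polymerization curve.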

A further test deals with A549. The test can be described thus: Antiproliferative activity against human A549 cells after 72 hrs by MTT assay. The format is functional, cell-based. Particulars: A549, 72 h. The method, boiled down:
(§1)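 Cells seeded and held 24 h at 37 °C, 5% CO2, then exposed to a concentration series in medium with 0.1% DMSO for 72 h. MTT (5 mg/mL in PBS) added for 4 h and OD read at 490 nm. IC50 taken from dose-response curves; mean ± SD of at least three independent experiments.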

Test [4] concerns K562. The test can be described thus: Antiproliferative activity against human K562 cells after 72 hrs by MTT assay. The format is functional, cell-based. Particulars: K562, 72 h. The procedure, abridged:
as §1

In another test the test system is HepG2. The test can be described thus: Antiproliferative activity against human HepG2 cells after 72 hrs by MTT assay. The format is functional, cell-based. The note with it: HepG2, 72 h. The method, boiled down:
as §1

Active and inactive are the calls of the source. The rule behind the calls is not given here.

The IC50 is the concentration that gives 50% inhibition. Read a low IC50 as greater potency in that assay.

Turning to `COc1cc(S(=O)(=O)/C=C/c2ccc(N(C)C)cc2)cc(OC)c1OC`, the outcome in the test on K562 [1] and in the test on K562 [2] was Active.
Consider `COc1ccc(/C=C/C(=O)c2cc(OC)c(OC)c(OC)c2)cc1O`, for which the half-maximal inhibitory concentration (IC50) was 3690 nM in test [3], 387 nM in the test on A549, 60 nM in the test with K562 [4] and 102 nM with HepG2.
For `COc1cc(S(=O)(=O)/C=C/c2ccc(C)cc2)cc(OC)c1OC`, the result with K562 [1] and with K562 [2] was Active.
As for `COc1cc(S(=O)(=O)/C=C/c2ccc(F)cc2)cc(OC)c1OC`, the result in the test with K562 [1] and with K562 [2] was Active.
With `COc1ccc(/C=C(\C)[S+]([O-])c2cc(OC)c(OC)c(OC)c2)cc1O` (stereo not drawn), the IC50 with A549 was more than 5000 nM; in the test with K562 [4] it was more than 1000 nM; in the test with HepG2, more than 1000 nM.
With `COc1ccc(/C=C(\C#N)S(=O)(=O)c2cc(OC)c(OC)c(OC)c2)cc1O`, the IC50 in the test with A549 is more than 5000 nM; in the test with K562 [4], more than 1000 nM; in the test on HepG2 it was more than 1000 nM.
Consider `COc1cc(/C=C/S(=O)(=O)c2cc(OC)c(OC)c(OC)c2)cc(OC)c1OC`, for which the outcome with K562 [1] and in the test on K562 [2] was Active.
As for `COc1ccc(/C=C/[S+]([O-])c2cc(OC)c(OC)c(OC)c2)cc1O` (stereo not drawn), the 50% inhibitory concentration (IC50) is 7180 nM in test [3], 1460 nM with A549, 258 nM in the test on K562 [4] and 307 nM with HepG2.
With `COc1ccc(/C=C(\F)S(=O)(=O)c2cc(OC)c(OC)c(OC)c2)cc1O`, the IC50 in the test on A549 was 1310 nM; in the test on K562 [4] it was 473 nM; in the test on HepG2, 591 nM.
In the case of `CO/C(=C\c1ccc(OC)c(O)c1)S(=O)(=O)c1cc(OC)c(OC)c(OC)c1`, the half-maximal inhibitory concentration (IC50) in the test on A549 was determined as 2880 nM; with K562 [4], 190 nM; in the test on HepG2, 599 nM.
With `COc1cc(S(=O)(=O)/C=C/c2ccc(O)c(O)c2)cc(OC)c1OC`, the outcome in the test on K562 [1] was Active. The result with K562 [2] was inactive.
Consider `COc1ccc(/C=C/[S+]([O-])c2cc(OC)c(OC)c(OC)c2)cc1N` (stereo not drawn), for which the values for the IC50 in the test on A549, in the test on K562 [4] and in the test on HepG2 were 2350 nM, 746 nM and 753 nM, respectively.
Regarding `COc1ccc(/C=C(\Cl)[S+]([O-])c2cc(OC)c(OC)c(OC)c2)cc1O` (stereo not drawn), the IC50 was 3830 nM in test [3], 1200 nM in the test on A549, 183 nM with K562 [4] and 243 nM in the test on HepG2.
In the case of `COc1ccc(/C=C(\C)S(=O)(=O)c2cc(OC)c(OC)c(OC)c2)cc1O`, the IC50 in the test with A549 amounted to 2730 nM; in the test with K562 [4], 580 nM; in the test with HepG2, 710 nM.
As to `COc1cc(S(=O)(=O)/C=C/c2ccccc2)cc(OC)c1OC`, the result in the test with K562 [1] and with K562 [2] was Active.
`COc1ccc(/C=C/S(=O)(=O)c2cc(OC)c(OC)c(OC)c2)cc1`: the result in the test with K562 [1] and with K562 [2] was Active.
For the molecule `COc1cc(S(=O)(=O)/C=C/c2ccc([N+](=O)[O-])cc2)cc(OC)c1OC`, the outcome in the test on K562 [1] and in the test on K562 [2] was Active.
As for `COc1cc(S(=O)(=O)/C=C/c2ccc(O)cc2)cc(OC)c1OC`, the outcome with K562 [1] and in the test with K562 [2] was Active.
As to `COc1ccc(/C=C/S(=O)(=O)c2cc(OC)c(OC)c(OC)c2)cc1OC`, the result in the test on K562 [1] and with K562 [2] was Active.
As to `COc1ccc(/C=C(\C#N)[S+]([O-])c2cc(OC)c(OC)c(OC)c2)cc1O` (stereo not drawn), the half-maximal inhibitory concentration (IC50) in the test with A549 is more than 5000 nM; in the test with K562 [4], more than 1000 nM; with HepG2, more than 1000 nM.
For the molecule `COc1ccc(/C=C/S(=O)(=O)c2cc(OC)c(OC)c(OC)c2)cc1F`, the result in the test on K562 [1] and with K562 [2] was Active.
For `COc1ccc(/C=C(\Cl)S(=O)(=O)c2cc(OC)c(OC)c(OC)c2)cc1O`, the IC50 in the test on A549 is more than 5000 nM; with K562 [4], more than 1000 nM; in the test on HepG2, more than 1000 nM.

For the origin of these results see ChEMBL document CHEMBL4270633, “Discovery of novel vinyl sulfone derivatives as anti-tumor agents with microtubule polymerization inhibitory and vascular disrupting activities” (Eur J Med Chem, 2018).
